Reference: ChEMBL document CHEMBL5214907 (J Med Chem, 2021)

Experiments:
[1] = target: Neuronal acetylcholine receptor; alpha9/alpha10 (Homo sapiens, UniProt Q9GZZ6+Q9UGM1); assay: Inhibition of human alpha9alpha10 nAChR expressed in xenopus oocytes assessed as inhibition of Ach- induced response at -70 mV holding potential and measured for 1 to 5 days in presence of Ach stimulation by voltage-clamp based electrophysiological method; format: cell-based, Oocyte
Summary of the method: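 Two-electrode voltage clamp on Xenopus oocytes expressing human α9α10, recorded 1–5 d after injection. Held at −70 mV at room temperature in Ca²⁺-containing ND-96. A 1 s pulse of 100 µM ACh was given every 60 s and peptide was flowed on. IC50 with 95% CI from 3–5 separate oocytes.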

[2] = target: Nicotinic acetylcholine receptor alpha9/alpha10 (Rattus norvegicus, UniProt P43144+Q9JLB5); format: cell-based, Oocyte
Nicotinic acetylcholine receptor alpha9/alpha10, sequence (P43144 whole entry): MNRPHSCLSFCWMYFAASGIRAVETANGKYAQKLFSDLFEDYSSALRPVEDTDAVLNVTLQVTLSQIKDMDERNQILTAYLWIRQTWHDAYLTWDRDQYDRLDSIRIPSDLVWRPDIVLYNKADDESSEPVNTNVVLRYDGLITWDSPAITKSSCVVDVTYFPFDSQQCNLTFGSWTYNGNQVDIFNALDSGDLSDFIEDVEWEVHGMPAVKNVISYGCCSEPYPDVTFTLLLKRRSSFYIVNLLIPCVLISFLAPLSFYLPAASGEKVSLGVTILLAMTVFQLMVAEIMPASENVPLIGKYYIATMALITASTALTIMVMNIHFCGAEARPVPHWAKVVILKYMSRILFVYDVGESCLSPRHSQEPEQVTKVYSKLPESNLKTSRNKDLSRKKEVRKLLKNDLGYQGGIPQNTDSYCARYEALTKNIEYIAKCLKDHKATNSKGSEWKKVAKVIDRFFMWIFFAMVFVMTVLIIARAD
Nicotinic acetylcholine receptor alpha9/alpha10, sequence (Q9JLB5 whole entry): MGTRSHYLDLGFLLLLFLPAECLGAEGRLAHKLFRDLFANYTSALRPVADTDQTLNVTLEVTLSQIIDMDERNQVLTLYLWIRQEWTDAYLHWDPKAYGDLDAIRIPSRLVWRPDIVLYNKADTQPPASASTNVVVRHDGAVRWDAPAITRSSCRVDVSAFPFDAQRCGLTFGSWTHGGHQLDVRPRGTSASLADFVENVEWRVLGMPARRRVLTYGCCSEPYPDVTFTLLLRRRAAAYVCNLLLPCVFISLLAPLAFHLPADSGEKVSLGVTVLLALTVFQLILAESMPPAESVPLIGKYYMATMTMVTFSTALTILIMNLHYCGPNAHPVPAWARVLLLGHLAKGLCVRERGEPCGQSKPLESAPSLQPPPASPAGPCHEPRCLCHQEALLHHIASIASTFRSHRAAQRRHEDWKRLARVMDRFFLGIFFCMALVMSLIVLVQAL

Neuronal acetylcholine receptor; alpha9/alpha10, sequence (Q9UGM1 whole entry): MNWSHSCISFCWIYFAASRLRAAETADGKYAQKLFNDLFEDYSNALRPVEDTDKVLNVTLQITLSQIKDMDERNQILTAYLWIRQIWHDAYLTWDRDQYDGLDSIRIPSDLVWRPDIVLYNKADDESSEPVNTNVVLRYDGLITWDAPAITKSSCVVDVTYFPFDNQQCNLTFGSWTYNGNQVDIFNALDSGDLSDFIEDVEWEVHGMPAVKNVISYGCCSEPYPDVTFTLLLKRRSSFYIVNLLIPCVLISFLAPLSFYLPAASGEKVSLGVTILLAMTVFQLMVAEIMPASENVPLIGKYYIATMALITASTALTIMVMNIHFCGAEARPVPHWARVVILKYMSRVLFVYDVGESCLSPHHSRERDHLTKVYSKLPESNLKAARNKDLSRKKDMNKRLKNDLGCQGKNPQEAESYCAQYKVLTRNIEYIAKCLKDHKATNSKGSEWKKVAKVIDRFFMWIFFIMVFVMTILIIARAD
Neuronal acetylcholine receptor; alpha9/alpha10, sequence (Q9GZZ6 whole entry): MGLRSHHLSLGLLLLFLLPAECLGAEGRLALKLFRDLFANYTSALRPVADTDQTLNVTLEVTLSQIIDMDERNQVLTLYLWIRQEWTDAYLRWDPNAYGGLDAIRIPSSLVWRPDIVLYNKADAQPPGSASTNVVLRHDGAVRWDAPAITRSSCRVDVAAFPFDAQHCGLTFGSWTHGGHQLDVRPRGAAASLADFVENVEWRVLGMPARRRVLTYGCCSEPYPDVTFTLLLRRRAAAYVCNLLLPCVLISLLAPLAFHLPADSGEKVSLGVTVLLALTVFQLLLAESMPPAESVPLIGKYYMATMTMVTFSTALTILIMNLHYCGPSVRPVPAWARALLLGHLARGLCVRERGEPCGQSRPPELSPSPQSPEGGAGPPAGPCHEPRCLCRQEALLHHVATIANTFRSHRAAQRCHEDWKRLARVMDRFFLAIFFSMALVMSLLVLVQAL

Compound	IC50 [1]	IC50 [2]
C[C@@H](O)[C@@H]1NC(=O)[C@H]2NC(=O)[C@H](NC(=O)CN)CSSC[C@H](NC(=O)[C@H](CCCNC(=N)N)NC(=O)[C@@H]3CCCN3C(=O)[C@H](CC(=O)O)NC1=O)C(=O)N[C@@H](CCCNC(N)=O)C(=O)N[C@@H](Cc1ccc(O)c(I)c1)C(=O)N[C@@H](CCC(N)=O)C(=O)N[C@H](C(=O)N[C@@H](Cc1ccc(O)cc1)C(=O)O)CSSC2(C)C	1.3 nM	
N=C(N)NCCC[C@H](NC(=O)[C@@H]1CSSC[C@@H]2NC(=O)[C@@H](NC(=O)CN)CSSC[C@H](NC(=O)[C@H](CCCNC(=N)N)NC(=O)[C@@H]3CCCN3C(=O)[C@H](CC(=O)O)NC(=O)[C@H](CO)NC2=O)C(=O)N[C@@H](CCCNC(N)=O)C(=O)N[C@@H](Cc2ccc(O)cc2)C(=O)N[C@@H](CCCNC(=N)N)C(=O)N1)C(=O)O		1.49 nM
C[C@@H](O)[C@@H]1NC(=O)[C@@H]2CSSC[C@@H](C(=O)N[C@@H](Cc3ccc(O)cc3)C(=O)O)NC(=O)[C@H](CCC(N)=O)NC(=O)[C@H](Cc3ccc(O)c(I)c3)NC(=O)[C@H](CCCNC(N)=O)NC(=O)[C@@H](NC(=O)[C@H](CCCNC(=N)N)NC(=O)[C@@H]3CCCN3C(=O)[C@H](CC(=O)O)NC1=O)C(C)(C)SSC[C@@H](NC(=O)CN)C(=O)N2	> 1000 nM	
C[C@@H](O)[C@@H]1NC(=O)[C@H]2NC(=O)[C@H](NC(=O)CN)CSSC[C@H](NC(=O)[C@H](CCCNC(=N)N)NC(=O)[C@@H]3CCCN3C(=O)[C@H](CC(=O)O)NC1=O)C(=O)N[C@@H](CCCNC(=N)N)C(=O)N[C@@H](Cc1ccc(O)c(I)c1)C(=O)N[C@@H](CCCN)C(=O)N[C@H](C(=O)N[C@H](CC(=O)N[C@H](CCCNC(=N)N)C(=O)O)Cc1ccc(O)cc1)CSSC2(C)C	4 nM	
C[C@@H](O)[C@@H]1NC(=O)[C@H]2NC(=O)[C@H](NC(=O)CN)CSSC[C@H](NC(=O)[C@H](CCCNC(=N)N)NC(=O)[C@@H]3CCCN3C(=O)[C@H](CC(=O)O)NC1=O)C(=O)N[C@@H](CCCNC(=N)N)C(=O)N[C@@H](Cc1ccc(O)c(I)c1)C(=O)N[C@@H](CCCN)C(=O)N[C@H](C(=O)N[C@H](CC(=O)N[C@@H](CCCCN)C(=O)O)Cc1ccc(O)cc1)CSSC2(C)C	0.36 nM	
